Results taken from ChEMBL document CHEMBL1240382, “Elucidation of the pharmacokinetic/pharmacodynamic determinant of colistin activity against Pseudomonas aeruginosa in murine thigh and lung infection models” (Antimicrob Agents Chemother, 2010).

How the values were obtained:
Pseudomonas aeruginosa [1] = experiment: Antimicrobial activity against Pseudomonas aeruginosa ATCC 27853 infected in neutropenic Swiss mouse thigh infection model assessed as reduction in bacterial burden relative to control; format: functional, organism-based; conditions: Thigh muscle
How it was run: (§1)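 Neutropenic thigh-infected Swiss mice; colistin (sulfate) s.c. started 2 h after inoculation, 5–40 mg/kg per dose every 3, 6, 8, 12 or 24 h (5–160 mg/kg/day), two mice per regimen. Killed 24 h after treatment start; each thigh homogenized and plated on nutrient agar; log10 CFU/thigh, lower count limit 100 CFU; change versus 2 h burden.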

Pseudomonas aeruginosa [2] = experiment: Antimicrobial activity against Pseudomonas aeruginosa PAO1 infected in neutropenic Swiss mouse thigh infection model assessed as reduction in bacterial burden relative to control; format: functional, organism-based; conditions: Thigh muscle; how it was run: as §1
Pseudomonas aeruginosa [3] = experiment: Antimicrobial activity against Pseudomonas aeruginosa isolate 19056 infected in neutropenic Swiss mouse thigh infection model assessed as reduction in bacterial burden relative to control; format: functional, organism-based; conditions: Thigh muscle; how it was run: as §1
Pseudomonas aeruginosa [4] = experiment: Antimicrobial activity against Pseudomonas aeruginosa ATCC 27853 infected in neutropenic Swiss mouse lung infection model assessed as reduction in bacterial burden relative to control; format: functional, organism-based
How it was run: (§2)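 Neutropenic lung-infected Swiss mice; colistin (sulfate) s.c. from 2 h post-inoculation, 5–40 mg/kg per dose every 6, 8, 12 or 24 h. Killed 24 h after treatment start; lungs homogenized in saline and plated; log10 CFU/lung (limit 220 CFU); change versus 2 h burden.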

Pseudomonas aeruginosa [5] = experiment: Antimicrobial activity against Pseudomonas aeruginosa PAO1 infected in neutropenic Swiss mouse lung infection model assessed as reduction in bacterial burden relative to control; format: functional, organism-based; how it was run: as §2
Pseudomonas aeruginosa [6] = experiment: Antimicrobial activity against Pseudomonas aeruginosa isolate 19056 infected in neutropenic Swiss mouse lung infection model assessed as reduction in bacterial burden relative to control; format: functional, organism-based; how it was run: as §2
[7] = fAUC/MIC in Pseudomonas aeruginosa ATCC 27853 infected Swiss mouse thigh infection model assessed as induction of static antimicrobial effect after 24 hrs; format: functional
How it was run: (§3)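 Unbound single-dose profiles superimposed to give 24-h fAUC (trapezoidal) per regimen, divided by MIC; log10 CFU per thigh or lung at 24 h fitted to inhibitory sigmoid Emax model by nonlinear least squares; fAUC/MIC for stasis (24-h count equal to treatment-start count) and 1-, 2-, 3-log10 kill derived from fitted parameters.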

[8] = fAUC/MIC in Pseudomonas aeruginosa ATCC 27853 infected Swiss mouse thigh infection model assessed as 1-log10 kill after 24 hrs; format: functional; how it was run: as §3
[9] = fAUC/MIC in Pseudomonas aeruginosa ATCC 27853 infected Swiss mouse thigh infection model assessed as 2-log10 kill after 24 hrs; format: functional; how it was run: as §3
[10] = fAUC/MIC in Pseudomonas aeruginosa ATCC 27853 infected Swiss mouse thigh infection model assessed as 3-log10 kill after 24 hrs; format: functional; how it was run: as §3
[11] = fAUC/MIC in Pseudomonas aeruginosa PAO1 infected Swiss mouse thigh infection model assessed as induction of static antimicrobial effect after 24 hrs; format: functional
[12] = fAUC/MIC in Pseudomonas aeruginosa PAO1 infected Swiss mouse thigh infection model assessed as 1-log10 kill after 24 hrs; format: functional; how it was run: as §3
[13] = fAUC/MIC in Pseudomonas aeruginosa PAO1 infected Swiss mouse thigh infection model assessed as 2-log10 kill after 24 hrs; format: functional
[14] = fAUC/MIC in Pseudomonas aeruginosa PAO1 infected Swiss mouse thigh infection model assessed as 3-log10 kill after 24 hrs; format: functional
[15] = fAUC/MIC in Pseudomonas aeruginosa isolate 19056 infected Swiss mouse thigh infection model assessed as induction of static antimicrobial effect after 24 hrs; format: functional
[16] = fAUC/MIC in Pseudomonas aeruginosa isolate 19056 infected Swiss mouse thigh infection model after assessed as 1-log10 kill 24 hrs; format: functional
[17] = fAUC/MIC in Pseudomonas aeruginosa isolate 19056 infected Swiss mouse thigh infection model after assessed as 2-log10 kill after 24 hrs; format: functional
[18] = fAUC/MIC in Pseudomonas aeruginosa isolate 19056 infected Swiss mouse thigh infection model after assessed as 3-log10 kill after 24 hrs; format: functional
[19] = fAUC/MIC in Pseudomonas aeruginosa ATCC 27853 infected Swiss mouse lung infection model assessed as induction of static antimicrobial effect after 24 hrs; format: functional; how it was run: as §3
[20] = fAUC/MIC in Pseudomonas aeruginosa ATCC 27853 infected Swiss mouse lung infection model assessed as 1-log10 kill after 24 hrs; format: functional; how it was run: as §3
[21] = fAUC/MIC in Pseudomonas aeruginosa ATCC 27853 infected Swiss mouse lung infection model assessed as 2-log10 kill after 24 hrs; format: functional; how it was run: as §3
[22] = fAUC/MIC in Pseudomonas aeruginosa ATCC 27853 infected Swiss mouse lung infection model assessed as 3-log10 kill after 24 hrs; format: functional; how it was run: as §3
[23] = fAUC/MIC in Pseudomonas aeruginosa PAO1 infected Swiss mouse lung infection model assessed as induction of static antimicrobial effect after 24 hrs; format: functional; how it was run: as §3
[24] = fAUC/MIC in Pseudomonas aeruginosa PAO1 infected Swiss mouse lung infection model assessed as 1-log10 kill after 24 hrs; format: functional; how it was run: as §3
[25] = fAUC/MIC in Pseudomonas aeruginosa PAO1 infected Swiss mouse lung infection model assessed as 2-log10 kill after 24 hrs; format: functional; how it was run: as §3
[26] = fAUC/MIC in Pseudomonas aeruginosa PAO1 infected Swiss mouse lung infection model assessed as 3-log10 kill after 24 hrs; format: functional; how it was run: as §3
[27] = fAUC/MIC in Pseudomonas aeruginosa isolate 19056 infected Swiss mouse lung infection model assessed as induction of static antimicrobial effect after 24 hrs; format: functional
[28] = fAUC/MIC in Pseudomonas aeruginosa isolate 19056 infected Swiss mouse lung infection model assessed as 1-log10 kill after 24 hrs; format: functional
[29] = fAUC/MIC in Pseudomonas aeruginosa isolate 19056 infected Swiss mouse lung infection model assessed as 2-log10 kill after 24 hrs; format: functional
[30] = fAUC/MIC in Pseudomonas aeruginosa isolate 19056 infected Swiss mouse lung infection model assessed as 3-log10 kill after 24 hrs; format: functional
Pseudomonas aeruginosa [31] = experiment: Antimicrobial activity against Pseudomonas aeruginosa ATCC 27853 in neutropenic Swiss mouse thigh infection model assessed as bacterial load in mouse thigh after 2 hrs; format: functional, organism-based; conditions: Thigh muscle
How it was run: (§4)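 Thigh model: female Swiss mice (22–26 g) made neutropenic with cyclophosphamide i.p. (150 mg/kg day −4, 100 mg/kg day −1). Under isoflurane, ~10^7 CFU/ml early-log suspension injected i.m. (50 µl per posterior thigh). Untreated controls killed 2 h post-inoculation; thighs homogenized in saline, filtered, serially diluted, plated on nutrient agar, counted after 24 h at 37°C; log10 CFU/thigh.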

Pseudomonas aeruginosa [32] = experiment: Antimicrobial activity against Pseudomonas aeruginosa PAO1 in neutropenic Swiss mouse thigh infection model assessed as bacterial load in mouse thigh after 2 hrs; format: functional, organism-based; conditions: Thigh muscle; how it was run: as §4
Pseudomonas aeruginosa [33] = experiment: Antimicrobial activity against Pseudomonas aeruginosa isolate 19056 in neutropenic Swiss mouse thigh infection model assessed as bacterial load in mouse thigh after 2 hrs; format: functional, organism-based; conditions: Thigh muscle; how it was run: as §4
Pseudomonas aeruginosa [34] = experiment: Antimicrobial activity against Pseudomonas aeruginosa ATCC 27853 in neutropenic Swiss mouse thigh infection model assessed as bacterial load in mouse thigh at 40 mg/kg, sc after 24 hrs; format: functional, organism-based; set-up: dose 40 mg/kg; how it was run: as §1
Pseudomonas aeruginosa [35] = experiment: Antimicrobial activity against Pseudomonas aeruginosa PAO1 in neutropenic Swiss mouse thigh infection model assessed as bacterial load in mouse thigh at 40 mg/kg, sc after 24 hrs; format: functional, organism-based; set-up: dose 40 mg/kg; how it was run: as §1
Pseudomonas aeruginosa [36] = experiment: Antimicrobial activity against Pseudomonas aeruginosa isolate 19056 in neutropenic Swiss mouse thigh infection model assessed as bacterial load in mouse thigh at 40 mg/kg, sc after 24 hrs; format: functional, organism-based; set-up: dose 40 mg/kg; how it was run: as §1
Pseudomonas aeruginosa [37] = experiment: Antimicrobial activity against Pseudomonas aeruginosa ATCC 27853 in neutropenic Swiss mouse lung infection model assessed as bacterial load in mouse thigh after 2 hrs; format: functional, organism-based; conditions: Thigh muscle
Pseudomonas aeruginosa [38] = experiment: Antimicrobial activity against Pseudomonas aeruginosa PAO1 in neutropenic Swiss mouse lung infection model assessed as bacterial load in mouse thigh after 2 hrs; format: functional, organism-based; conditions: Thigh muscle
Pseudomonas aeruginosa [39] = experiment: Antimicrobial activity against Pseudomonas aeruginosa isolate 19056 in neutropenic Swiss mouse lung infection model assessed as bacterial load in mouse thigh after 2 hrs; format: functional, organism-based
How it was run: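 Lung model: neutropenic Swiss mice under isoflurane given 50 µl of ~10^8 CFU/ml early-log suspension intranasally in ~10 µl portions, then held head-up 1 min. Untreated controls killed 2 h post-inoculation; lungs homogenized in 2 ml saline, viable counts by dilution plating on nutrient agar; lower limit 220 CFU/lung.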

Pseudomonas aeruginosa [40] = experiment: Antimicrobial activity against Pseudomonas aeruginosa ATCC 27853 in neutropenic Swiss mouse lung infection model assessed as bacterial load in mouse thigh at 40 mg/kg, sc after 24 hrs; format: functional, organism-based; set-up: dose 40 mg/kg; how it was run: as §2
Pseudomonas aeruginosa [41] = experiment: Antimicrobial activity against Pseudomonas aeruginosa PAO1 in neutropenic Swiss mouse lung infection model assessed as bacterial load in mouse thigh at 40 mg/kg, sc after 24 hrs; format: functional, organism-based; set-up: dose 40 mg/kg; how it was run: as §2
Pseudomonas aeruginosa [42] = experiment: Antimicrobial activity against Pseudomonas aeruginosa ATCC 27853 by broth microdilution method; format: functional, organism-based
How it was run: (§5)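 Colistin (sulfate) MIC by broth microdilution; strains stored in tryptone soy broth with 20% glycerol at −80°C and subcultured overnight on horse blood agar at 37°C before use.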

Pseudomonas aeruginosa [43] = experiment: Antimicrobial activity against Pseudomonas aeruginosa PAO1 by broth microdilution method; format: functional, organism-based; how it was run: as §5
Pseudomonas aeruginosa [44] = experiment: Antimicrobial activity against Pseudomonas aeruginosa isolate 19056 by broth microdilution method; format: functional, organism-based; how it was run: as §5

fAUC/MIC [7]: 17.3
fAUC/MIC [11]: 14.4
fAUC/MIC [15]: 8.34
fAUC/MIC [19]: 6.43
fAUC/MIC [23]: 5.42
fAUC/MIC [27]: 4.07
MIC (Pseudomonas aeruginosa [42]): 1 µg/mL
MIC (Pseudomonas aeruginosa [43]): 1 µg/mL
MIC (Pseudomonas aeruginosa [44]): 0.5 µg/mL
Sequence: COLISTIMETHATE SODIUM
Emax (log10 CFU/organ) (Pseudomonas aeruginosa [1]): 6.29
Emax (log10 CFU/organ) (Pseudomonas aeruginosa [2]): 5.97
Emax (log10 CFU/organ) (Pseudomonas aeruginosa [3]): 6.23
Emax (log10 CFU/organ) (Pseudomonas aeruginosa [4]): 7.58
Emax (log10 CFU/organ) (Pseudomonas aeruginosa [5]): 7.36
Emax (log10 CFU/organ) (Pseudomonas aeruginosa [6]): 6.86
fAUC/MIC [8]: 22.7
fAUC/MIC [9]: 31.2
fAUC/MIC [10]: 55.1
fAUC/MIC [12]: 22.8
fAUC/MIC [13]: 36.1
fAUC/MIC [14]: 66.7
fAUC/MIC [16]: 15.6
fAUC/MIC [17]: 27.6
fAUC/MIC [18]: 53.3
fAUC/MIC [20]: 15.6
fAUC/MIC [21]: 37.9
fAUC/MIC [22]: 105
fAUC/MIC [24]: 16.7
fAUC/MIC [25]: 45.9
fAUC/MIC [26]: 135
fAUC/MIC [28]: 12.2
fAUC/MIC [29]: 36.9
fAUC/MIC [30]: 141
log10cfu (Pseudomonas aeruginosa [31]): 6.14
log10cfu (Pseudomonas aeruginosa [32]): 6.35
log10cfu (Pseudomonas aeruginosa [33]): 6.26
log10cfu (Pseudomonas aeruginosa [34]): 3.17
log10cfu (Pseudomonas aeruginosa [35]): 4.01
log10cfu (Pseudomonas aeruginosa [36]): 3.69
log10cfu (Pseudomonas aeruginosa [37]): 6.64
log10cfu (Pseudomonas aeruginosa [38]): 6.92
log10cfu (Pseudomonas aeruginosa [39]): 6.43
log10cfu (Pseudomonas aeruginosa [40]): 3.58
log10cfu (Pseudomonas aeruginosa [41]): 3.09
